Measurements from ChEMBL document CHEMBL1124748, “Preparation of triazolo[1,5-c]pyrimidines as potential antiasthma agents” (J Med Chem, 1990).

What was measured:
[1] = Antiasthmatic activity against the immunoglobulin E (IgE) antigen using the human basophil asthma model.; format: functional
Method in brief: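 Leukocytes washed and resuspended in pH 7.4 buffer (25 mM PIPES, 110 mM NaCl, 5 mM KCl, 0.6 mM CaCl2, 1.0 mM MgCl2, 0.03% HSA). Cells preincubated with drug 10 min at 37 °C, then incubated 1 h at 37 °C with shaking. Histamine in HClO4-treated supernatants measured fluorometrically against lysed-cell totals. Triplicates, controls sextuplicate. IC50 from linear regression of percent release.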

[2] = Antiasthmatic activity against the immunoglobulin E (IgE) antigen using the human basophil asthma model; I = Inactive at 48 uM; format: functional
Mus musculus = assay: Effective dose (ip) evaluated by Passive cutaneous anaphylaxis test (PCA) by injecting IgE serum intradermally in mice

Structure (SMILES)	IC50 [1]	IC50 [2]	ED50 (Mus musculus)
Cc1cnc(-c2cccc([N+](=O)[O-])c2)n2nc(N)nc12	8.7 µM	–	–
Nc1nc2ccnc(-c3cccc(C=O)c3)n2n1	0.7 µM	–	–
FC(F)(F)c1cccc(-c2nccc3ncnn23)c1	–	Not Active	–
Nc1nc2ccnc(-c3cc(C(F)(F)F)cc(C(F)(F)F)c3)n2n1	0.7 µM	–	–
Nc1nc2ccnc(-c3cccc(F)c3)n2n1	–	Not Active	–
CC(=O)Nc1nc2c(C)cnc(-c3cccc(N)c3)n2n1	–	Not Active	–
Nc1nc2ccnc(-c3cccc(C(=O)O)c3)n2n1	–	Not Active	–
Cc1cnc(-c2cccc([N+](=O)[O-])c2)n2nc(N3CCOCC3)nc12	–	Not Active	–
Nc1nc2ccnc(-c3cccc(OC(F)F)c3)n2n1	3.4 µM	–	138 mg/kg
Nc1nc2ccnc(-c3cccnc3)n2n1	14 µM	–	–
CNc1cccc(-c2ncc(C)c3nc(NC)nn23)c1	–	Not Active	–
CC(=O)Nc1nc2ccnc(-c3cccc([N+](=O)[O-])c3)n2n1	–	Not Active	–
Nc1nc2cc(C(F)(F)F)nc(-c3cccc(C(F)(F)F)c3)n2n1	–	Not Active	–
Nc1nc2ccnc(-c3cc[n+]([O-])cc3)n2n1	5.6 µM	–	–
C#Cc1cccc(-c2nccc3nc(N)nn23)c1	12.6 µM	–	–
Cc1ccc(S(=O)(=O)Nc2cccc(-c3ncc(C)c4nc(N)nn34)c2)cc1	–	Not Active	–
Nc1nc2ccnc(-c3cccc(CO)c3)n2n1	–	Not Active	–
Cc1cc2nc(N)nn2c(-c2ccc(C(F)(F)F)cc2)n1	–	Not Active	–
Nc1nc2ccnc(-c3ccccn3)n2n1	–	Not Active	–
Nc1nc2ccnc(-c3ccccc3F)n2n1	–	Not Active	218 mg/kg
CNc1nc2ccnc(-c3cccc(C(F)(F)F)c3)n2n1	10.2 µM	–	–

Structure (SMILES)	IC50 [1]	IC50 [2]	ED50 (Mus musculus)
Cc1ccc(S(=O)(=O)Nc2cccc(-c3nccc4nc(N)nn34)c2)cc1	1.5 µM	–	–
Nc1nc2ccnc(-c3cc(Cl)cc(Cl)c3)n2n1	–	Not Active	–
Nc1nc2ccnc(-c3cccc(Br)c3)n2n1	3.7 µM	–	142 mg/kg
CC(=O)Nc1nc2c(C)cnc(-c3cccc([N+](=O)[O-])c3)n2n1	11 µM	–	–
CN(C)c1nc2ccnc(-c3cccc(C(F)(F)F)c3)n2n1	–	Not Active	–
O=C(O)c1cc(=O)c2c(OCC(O)COc3cccc4oc(C(=O)O)cc(=O)c34)cccc2o1 [CROMOLYN SODIUM]	1000 µM	–	–
CC(=O)Nc1nc2c(C)cnc(-c3cccc(NS(=O)(=O)c4ccc(C)cc4)c3)n2n1	51.8 µM	–	–
Nc1nc2ccnc(-c3ccc(F)cc3)n2n1	31.3 µM	–	178 mg/kg
CC(=O)Nc1nc2ccnc(-c3cccc(NS(=O)(=O)c4ccc(C)cc4)c3)n2n1	1.6 µM	–	–
Nc1nc2ccnc(-c3cccc(C(Cl)Cl)c3)n2n1	1 µM	–	–
Cc1cccc(-c2nccc3nc(N)nn23)c1	5.5 µM	–	–
CCCc1cc2nc(N)nn2c(-c2cccc(C(F)(F)F)c2)n1	–	Not Active	–
Nc1nc2ccnc(-c3cccs3)n2n1	–	Not Active	–
CN(C)/C=N/c1nc2ccnc(-c3cccc(C(F)(F)F)c3)n2n1	–	Not Active	–
CCOC(=O)CNc1nc2ccnc(-c3cccc(C(F)(F)F)c3)n2n1	–	Not Active	–
Nc1nc2ccnc(-c3ccc(C(F)(F)F)cc3)n2n1	–	Not Active	–
CCOC(=O)c1ccc(-c2nccc3nc(N)nn23)cc1	16.5 µM	–	–
Nc1nc2ccnc(-c3ccccc3)n2n1	–	Not Active	–
Nc1nc2ccnc(-c3cccc(C(F)(F)F)c3)n2n1	2.2 µM	–	166 mg/kg
Nc1nc2ccnc(-c3ccc[n+]([O-])c3)n2n1	–	Not Active	–
FC(F)(F)c1cccc(-c2nccc3nc(NCC4CO4)nn23)c1 (stereo unspecified)	–	Not Active	–

Structure (SMILES)	IC50 [1]	IC50 [2]	ED50 (Mus musculus)
Cc1cnc(-c2cccc(C(F)(F)F)c2)n2nc(N)nc12	5.6 µM	–	–
Cc1cccnc1-c1nccc2nc(N)nn12	–	Not Active	–
Nc1nc2ccnc(-c3ccncc3)n2n1	18 µM	–	14 mg/kg
CC(=O)Nc1nc2ccnc(-c3cccc(C(F)(F)F)c3)n2n1	20 µM	–	–
Cc1cnc(-c2cccc([N+](=O)[O-])c2)n2nc(Cl)nc12	–	Not Active	–
Cc1cnc(-c2cccc(N)c2)n2nc(N)nc12	–	Not Active	–
Cc1cnc(-c2ccc(C(F)(F)F)cc2)n2nc(N)nc12	–	Not Active	–
Cc1cc2nc(N)nn2c(-c2cccc(C(F)(F)F)c2)n1	–	Not Active	–
Nc1nc2ccnc(-c3cccc([N+](=O)[O-])c3)n2n1	3.8 µM	–	–
CCOC(=O)CN(C(C)=O)c1nc2ccnc(-c3cccc(C(F)(F)F)c3)n2n1	–	Not Active	–
CCCc1c(C)nc(-c2cccc(C(F)(F)F)c2)n2nc(N)nc12	–	Not Active	–
OC(CCl)CNc1nc2ccnc(-c3cccc(C(F)(F)F)c3)n2n1 (stereo unspecified)	9.3 µM	–	–
CCOC(=O)c1cccc(-c2nccc3nc(N)nn23)c1	11.5 µM	–	–
Cc1cnccc1-c1nccc2nc(N)nn12	2.5 µM	–	–
Nc1nc2ccnc(Cc3cccc(C(F)(F)F)c3)n2n1	–	Not Active	178 mg/kg
Nc1nc2ccnc(-c3cccc(Cl)c3)n2n1	4.3 µM	–	–
CC(=O)N(C)c1nc2ccnc(-c3cccc(C(F)(F)F)c3)n2n1	–	Not Active	–
CN(C)C(=O)c1cccc(-c2nccc3nc(N)nn23)c1	3.5 µM	–	–
Cn1c(=O)c2nc[nH]c2n(C)c1=O.O [THEOPHYLLINE]	309 µM	–	140 mg/kg
C[n+]1cccc(-c2nccc3nc(N)nn23)c1.[I-]	–	Not Active	–
Cc1cnc(-c2ccccc2)n2nc(N)nc12	–	Not Active	–
